Converted amounts (≈) assume the structure as drawn.
Legend:
Staphylococcus aureus = assay: Antimicrobial activity against Staphylococcus aureus ATCC 6538P by agar dilution method; assay type: functional; conditions: Staphylococcus aureus, ATCC 6538P; read-out: MIC
Summary of the method: (§1)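 Read-out is the minimal inhibitory concentration, found by agar dilution against the named strain.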

Bacillus spizizenii = assay: Antimicrobial activity against Bacillus subtilis ATCC 6633 by agar dilution method; assay type: functional; conditions: Bacillus spizizenii, ATCC 6633; read-out: MIC; summary of the method: as §1
Klebsiella pneumoniae = assay: Antimicrobial activity against Klebsiella pneumoniae ATCC 10031 by agar dilution method; assay type: functional; conditions: Klebsiella pneumoniae, ATCC 10031; read-out: MIC; summary of the method: as §1
[1] = target: Bacterial 70S ribosome (Bacteria) (UniProt P0A7V0+P60723+P0AG67+P0A7R5+P0A7R9+P0A7S3+P0A7S9+P0AG59+P0ADZ4+P0A7T3+P0AG63+P0A7T7+P0A7U3+P0A7U7+P68679+P0A7V3+P0A7V8+P0A7W1+P02358+P02359+P0A7W7+P0A7X3+P0A7J3+P0A7J7+P0AA10+P0ADY3+P02413+P0ADY7+P0AG44+P0C018+P0A7K6+P0A7L0+P0A7L3+P0AG48+P61175+P0ADZ0+P60624+P68919+P0A7L8+P0A7M2+P0A7M6+P60422+P0AG51+P0A7N1+P0A7M9+P0A7N4+P0A7N9+P0A7P5+P0A7Q1+Q2EEQ2+P0A7Q6+P60438+P62399+P0AG55+P0A7K2); assay: (§2) Displacement of [14C]erythromycin from Escherichia coli ribosomes after 30 mins by scintillation spectrometer analysis
Summary of the method: (§3)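 NH4Cl-washed E. coli ribosomes with [14C]erythromycin A and varied competitor concentrations in 0.01 M Tris-HCl pH 7.2, 0.1 M KCl, 0.004 M MgCl2, 0.01 M NH4Cl. Incubated 30 min at 24 °C, stopped by dilution in cold Tris/KCl/MgCl2 buffer, membrane-filtered, washed three times, dried, scintillation counted. Reports the concentration giving 50% inhibition of binding.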

Bacterial 70S ribosome = assay: as §2; summary of the method: as §3

Structure (SMILES) | MIC (Staphylococcus aureus) [µg/mL] | MIC (Bacillus spizizenii) [µg/mL] | MIC (Klebsiella pneumoniae) [µg/mL] | pK50 [1] | IC50 (Bacterial 70S ribosome) [nM]
CO[C@@H]1[C@@H](O[C@@H]2O[C@H](C)[C@@H](O[C@H]3C[C@@](C)(O)[C@@H](OC(C)=O)[C@H](C)O3)[C@H](N(C)C)[C@H]2O)[C@@H](CC=O)C[C@@H](C)[C@@H](O)/C=C/C=C/C[C@@H](C)OC(=O)C[C@H]1OC(C)=O | 3.1 (≈ 3.94 µM) | 6.3 (≈ 8.02 µM) | 100 (≈ 127 µM) | 5.2 | 6700
CCCC(=O)O[C@H]1/C=C/C=C/C[C@@H](C)OC(=O)C[C@@H](OC(C)=O)[C@H](OC)[C@@H](O[C@@H]2O[C@H](C)[C@@H](O[C@H]3C[C@@](C)(O)[C@@H](OC(=O)CC(C)C)[C@H](C)O3)[C@H](N(C)C)[C@H]2O)[C@@H](CC=O)C[C@H]1C | 3.1 (≈ 3.45 µM) | 1.6 (≈ 1.78 µM) | 100 (≈ 111 µM) | 5.7 | 1900
CCCC(=O)O[C@H]1[C@H](C)O[C@@H](O[C@H]2[C@H](N(C)C)[C@@H](O)[C@H](O[C@H]3[C@@H](CC=O)C[C@@H](C)[C@@H](OC(=O)CC)/C=C/C=C/C[C@@H](C)OC(=O)C[C@@H](O)[C@@H]3OC)O[C@@H]2C)C[C@@]1(C)O | 1.6 (≈ 1.93 µM) | 0.8 (≈ 0.966 µM) | 50 (≈ 60.4 µM) | 5.8 | 1700
CCC(=O)O[C@H]1[C@H](O[C@H]2[C@@H](CC=O)C[C@@H](C)[C@@H](OC(=O)CC)/C=C/C=C/C[C@@H](C)OC(=O)C[C@@H](OC(C)=O)[C@@H]2OC)O[C@H](C)[C@@H](O[C@H]2C[C@@](C)(O)[C@@H](OC(=O)CC(C)C)[C@H](C)O2)[C@@H]1N(C)C | 6.3 (≈ 6.7 µM) | 6.3 (≈ 6.7 µM) | 100 (≈ 106 µM) | – | > 100000
CO[C@@H]1[C@@H](O[C@@H]2O[C@H](C)[C@@H](O[C@H]3C[C@@](C)(O)[C@@H](O)[C@H](C)O3)[C@H](N(C)C)[C@H]2O)[C@@H](CC=O)C[C@@H](C)[C@@H](O)/C=C/C=C/C[C@@H](C)OC(=O)C[C@H]1OC(C)=O | 12.5 (≈ 16.8 µM) | 6.3 (≈ 8.47 µM) | 100 (≈ 134 µM) | 5 | 10700
CO[C@@H]1[C@@H](O[C@@H]2O[C@H](C)[C@@H](O[C@H]3C[C@@](C)(O)[C@@H](OC(=O)CC(C)C)[C@H](C)O3)[C@H](N(C)C)[C@H]2O)[C@@H](CC=O)C[C@@H](C)[C@@H](OC(C)=O)/C=C/C=C/C[C@@H](C)OC(=O)C[C@H]1O | 1.6 (≈ 1.93 µM) | 0.8 (≈ 0.966 µM) | 50 (≈ 60.4 µM) | 6 | 1100
CC[C@H]1OC(=O)[C@H](C)[C@@H](O[C@H]2C[C@@](C)(OC)[C@@H](O)[C@H](C)O2)[C@H](C)[C@@H](O[C@@H]2O[C@H](C)C[C@H](N(C)C)[C@H]2O)[C@](C)(O)C[C@@H](C)C(=O)[C@H](C)[C@@H](O)[C@]1(C)O [ERYTHROMYCIN] | 0.4 (≈ 0.545 µM) | 0.2 (≈ 0.273 µM) | 6.3 (≈ 8.58 µM) | 6.1 | 750
CO[C@@H]1[C@@H](O[C@@H]2O[C@H](C)[C@@H](O[C@H]3C[C@@](C)(O)[C@@H](OC(=O)CC(C)C)[C@H](C)O3)[C@H](N(C)C)[C@H]2O)[C@@H](CC=O)C[C@@H](C)[C@@H](O)/C=C/C=C/C[C@@H](C)OC(=O)C[C@H]1OC(C)=O [JOSAMYCIN] | 1.6 (≈ 1.93 µM) | 0.4 (≈ 0.483 µM) | 25 (≈ 30.2 µM) | 5.9 | 1200
CO[C@@H]1[C@@H](O[C@@H]2O[C@H](C)[C@@H](O[C@H]3C[C@@](C)(O)[C@@H](OC(=O)CC(C)C)[C@H](C)O3)[C@H](N(C)C)[C@H]2O)[C@@H](CC=O)C[C@@H](C)[C@@H](OC(C)=O)/C=C/C=C/C[C@@H](C)OC(=O)C[C@H]1OC(C)=O | 1.6 (≈ 1.84 µM) | 1.6 (≈ 1.84 µM) | 50 (≈ 57.5 µM) | 5.9 | 1300
CCCC(=O)O[C@H]1[C@H](C)O[C@@H](O[C@H]2[C@H](N(C)C)[C@@H](OC(C)=O)[C@H](O[C@H]3[C@@H](CC=O)C[C@@H](C)[C@@H](OC(C)=O)/C=C/C=C/C[C@@H](C)OC(=O)C[C@@H](OC(C)=O)[C@@H]3OC)O[C@@H]2C)C[C@@]1(C)O | 1.6 (≈ 1.78 µM) | 1.6 (≈ 1.78 µM) | 100 (≈ 111 µM) | 4.5 | 33100
CCCC(=O)O[C@H]1/C=C/C=C/C[C@@H](C)OC(=O)C[C@@H](O)[C@H](OC)[C@@H](O[C@@H]2O[C@H](C)[C@@H](O[C@H]3C[C@@](C)(O)[C@@H](OC(=O)CCC)[C@H](C)O3)[C@H](N(C)C)[C@H]2O)[C@@H](CC=O)C[C@H]1C | 1.6 (≈ 1.9 µM) | 1.6 (≈ 1.9 µM) | 50 (≈ 59.4 µM) | 6 | 900

— ChEMBL document CHEMBL3244414, “Structure-activity relationships among the O-acyl derivatives of leucomycin. Correlation of minimal inhibitory concentrations with binding to Escherichia coli ribosomes” (J Med Chem, 1977)
